Test results published in ChEMBL document CHEMBL3351861, “New synthetic sulfone derivatives inhibit growth, adhesion and the leucine arylamidase APE2 gene expression of Candida albicans in vitro” (2015).
Converted amounts (≈) assume the structure as drawn.

What was measured:
Candida albicans [1] = experiment: Antifungal activity against Candida albicans CAI4 expressing delta-cph1 (CPH1) gene assessed as growth inhibition at 0.25 ug/ml by CLSI M27-A3 method; type: functional; details: read-out: GI
How it was run: (§1)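 CLSI M27-A3 broth microdilution in RPMI, read after 48 h. Strains pre-grown 18 h in YEPD at 30°C. Final inoculum 0.5×10^2–2.5×10^3 cells/ml. Two-fold dilutions in RPMI came from a 1600 µg/ml stock in water with 9% DMSO; final DMSO was 0.09%. OD405 read, % inhibition = 100 − (CTW−SCW)/(GCW−SCW). Triplicate on three occasions, mean±SD.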

Candida albicans [2] = experiment: Antifungal activity against Candida albicans CAI4 expressing delta-efg1 gene assessed as growth inhibition at 0.5 ug/ml by CLSI M27-A3 method; type: functional; details: read-out: GI; how it was run: as §1
Candida albicans [3] = experiment: Inhibition of cell adhesion of compound pre-treated Candida albicans CAI4 expressing delta-efg1/delta-cph1 gene to human Caco2 cells assessed as cell adhesion level at 8 ug/ml pre-incubated for 18 hrs by colony counting method (reference value: 1.22 +/- 0.78%); type: functional, Caco-2; set-up: scale not given: the % may be the effect or the level left
Candida albicans [4] = experiment: Antifungal activity against Candida albicans CAI4 expressing delta-cph1/delta-efg1 gene assessed as growth inhibition at 1 ug/ml by CLSI M27-A3 method; type: functional; details: read-out: GI; how it was run: as §1
Candida albicans [5] = experiment: Antifungal activity against Candida albicans CAI4 expressing delta-efg1 gene assessed as growth inhibition at by CLSI M27-A3 method; type: functional
How it was run: (§2)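 CLSI M27-A3 broth microdilution in RPMI. Final inoculum 0.5×10^2 to 2.5×10^3 cells/ml. Seven two-fold concentrations from 0.25 to 16 µg/ml, with DMSO held at 0.09% (v/v) in all wells. Compound-free growth controls and sterility controls are run for each strain. […] Triplicate on three occasions.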

Candida albicans [6] = experiment: Inhibition of cell adhesion of compound pre-treated Candida albicans CAI4 expressing delta-cph1 (CPH1) gene to human Caco2 cells assessed as cell adhesion level at 8 ug/ml pre-incubated for 18 hrs by colony counting method (reference value: 5.37 +/- 12.4%); type: functional, Caco-2; set-up: scale not given: the % may be the effect or the level left
Candida albicans [7] = experiment: Antifungal activity against Candida albicans CAI4 expressing delta-cph1 (CPH1) gene assessed as growth inhibition at 8 ug/ml by CLSI M27-A3 method; type: functional; details: read-out: GI; how it was run: as §1
Candida albicans [8] = experiment: Antifungal activity against Candida albicans 90028 assessed as growth inhibition at 0.5 ug/ml by CLSI M27-A3 method; type: functional; details: read-out: GI; how it was run: as §1
Candida albicans [9] = experiment: Inhibition of cell adhesion of compound pre-treated Candida albicans 90028 to human Caco2 cells assessed as cell adhesion level at 8 ug/ml pre-incubated for 18 hrs by colony counting method (reference value: 1.58 +/- 0.67%); type: functional, Caco-2; set-up: scale not given: the % may be the effect or the level left
Candida albicans [10] = experiment: Antifungal activity against Candida albicans CAI4 expressing delta-efg1 (EFG1) gene assessed as growth inhibition at 8 ug/ml by CLSI M27-A3 method; type: functional; details: read-out: GI; how it was run: as §1
Candida albicans [11] = experiment: Antifungal activity against Candida albicans CAI4 expressing delta-cph1 (CPH1) gene assessed as growth inhibition at 0.5 ug/ml by CLSI M27-A3 method; type: functional; details: read-out: GI; how it was run: as §1
Candida albicans [12] = experiment: Antifungal activity against Candida albicans 90028 assessed as growth inhibition at 8 ug/ml by CLSI M27-A3 method; type: functional; details: read-out: GI; how it was run: as §1
Candida albicans [13] = experiment: Antifungal activity against Candida albicans CAI4 expressing delta-cph1/delta-efg1 (EFG1) gene assessed as growth inhibition at 16 ug/ml by CLSI M27-A3 method; type: functional; details: read-out: GI; how it was run: as §1
Candida albicans [14] = experiment: Antifungal activity against Candida albicans CAI4 expressing delta-efg1 (EFG1) gene assessed as growth inhibition at 4 ug/ml by CLSI M27-A3 method; type: functional; details: read-out: GI; how it was run: as §1
Candida albicans [15] = experiment: Antifungal activity against Candida albicans CAI4 expressing delta-efg1 (EFG1) gene assessed as growth inhibition at 0.5 ug/ml by CLSI M27-A3 method; type: functional; details: read-out: GI; how it was run: as §1
Candida albicans [16] = experiment: Antifungal activity against Candida albicans CAI4 expressing delta-cph1 gene assessed as growth inhibition at 1 ug/ml by CLSI M27-A3 method; type: functional; details: read-out: GI; how it was run: as §1
Candida albicans [17] = experiment: Antifungal activity against Candida albicans CAI4 expressing delta-cph1 (CPH1) gene assessed as growth inhibition at 4 ug/ml by CLSI M27-A3 method; type: functional; details: read-out: GI; how it was run: as §1
Candida albicans [18] = experiment: Antifungal activity against Candida albicans CAI4 expressing delta-cph1/delta-efg1 gene assessed as growth inhibition at 4 ug/ml by CLSI M27-A3 method; type: functional; details: read-out: GI; how it was run: as §1
Candida albicans [19] = experiment: Inhibition of cell adhesion of compound pre-treated Candida albicans CAI4 expressing delta-efg1/delta-cph1 gene to human Caco2 cells assessed as cell adhesion level at 2 ug/ml pre-incubated for 18 hrs by colony counting method (reference value: 1.22 +/- 0.78%); type: functional, Caco-2; set-up: scale not given: the % may be the effect or the level left
Candida albicans [20] = experiment: Antifungal activity against Candida albicans 90028 assessed as growth inhibition at 1 ug/ml by CLSI M27-A3 method; type: functional; details: read-out: GI; how it was run: as §1
Candida albicans [21] = experiment: Antifungal activity against Candida albicans CAI4 expressing delta-cph1/delta-efg1 gene assessed as growth inhibition at 16 ug/ml by CLSI M27-A3 method; type: functional; details: read-out: GI; how it was run: as §1
Candida albicans [22] = experiment: Antifungal activity against Candida albicans CAI4 expressing delta-efg1 (EFG1) gene assessed as growth inhibition at 0.25 ug/ml by CLSI M27-A3 method; type: functional; details: read-out: GI; how it was run: as §1
Candida albicans [23] = experiment: Antifungal activity against Candida albicans CAI4 expressing delta-cph1 gene assessed as growth inhibition at 4 ug/ml by CLSI M27-A3 method; type: functional; details: read-out: GI; how it was run: as §1
Candida albicans [24] = experiment: Antifungal activity against Candida albicans CAI4 expressing delta-efg1 gene assessed as growth inhibition at 2 ug/ml by CLSI M27-A3 method; type: functional; details: read-out: GI; how it was run: as §2
Candida albicans [25] = experiment: Antifungal activity against Candida albicans CAI4 expressing delta-cph1/delta-efg1 gene assessed as growth inhibition at 0.5 ug/ml by CLSI M27-A3 method; type: functional; details: read-out: GI; how it was run: as §1
Candida albicans [26] = experiment: Antifungal activity against Candida albicans CAI4 expressing delta-cph1 gene assessed as growth inhibition at 0.25 ug/ml by CLSI M27-A3 method; type: functional; details: read-out: GI; how it was run: as §1
Candida albicans [27] = experiment: Antifungal activity against Candida albicans CAI4 expressing delta-efg1 gene assessed as growth inhibition at 4 ug/ml by CLSI M27-A3 method; type: functional; details: read-out: GI; how it was run: as §2
Candida albicans [28] = experiment: Inhibition of cell adhesion of compound pre-treated Candida albicans CAI4 expressing delta-efg1 gene to human Caco2 cells assessed as cell adhesion level at 16 ug/ml pre-incubated for 18 hrs by colony counting method (reference value: 2.1 +/- 3.52%); type: functional, Caco-2; set-up: scale not given: the % may be the effect or the level left
Candida albicans [29] = experiment: Inhibition of cell adhesion of compound pre-treated Candida albicans SC5314 to human Caco2 cells assessed as cell adhesion level at 16 ug/ml pre-incubated for 18 hrs by colony counting method (reference value: 1.1 +/- 1.1%); type: functional, Caco-2; set-up: scale not given: the % may be the effect or the level left
Candida albicans [30] = experiment: Antifungal activity against Candida albicans CAI4 expressing delta-cph1/delta-efg1 (EFG1) gene assessed as growth inhibition at 8 ug/ml by CLSI M27-A3 method; type: functional; details: read-out: GI; how it was run: as §1
Candida albicans [31] = experiment: Antifungal activity against Candida albicans CAI4 expressing delta-efg1 (EFG1) gene assessed as growth inhibition at by CLSI M27-A3 method; type: functional
Candida albicans [32] = experiment: Antifungal activity against Candida albicans CAI4 expressing delta-efg1 gene assessed as growth inhibition at 8 ug/ml by CLSI M27-A3 method; type: functional; details: read-out: GI; how it was run: as §2

SMILES	inhibition of growth at 0.25 µg/mL (Candida albicans [1]) [%]	inhibition of growth at 0.5 µg/mL (Candida albicans [2]) [%]	Activity (Candida albicans [3]) [%]	inhibition of growth at 1 µg/mL (Candida albicans [4]) [%]	MIC90 (Candida albicans [5]) [µg/mL]	Activity (Candida albicans [6]) [%]	inhibition of growth at 8 µg/mL (Candida albicans [7]) [%]	inhibition of growth at 0.5 µg/mL (Candida albicans [8]) [%]	Activity (Candida albicans [9]) [%]	inhibition of growth at 8 µg/mL (Candida albicans [10]) [%]	inhibition of growth at 0.5 µg/mL (Candida albicans [11]) [%]	inhibition of growth at 8 µg/mL (Candida albicans [12]) [%]	inhibition of growth at 16 µg/mL (Candida albicans [13]) [%]	inhibition of growth at 4 µg/mL (Candida albicans [14]) [%]	inhibition of growth at 0.5 µg/mL (Candida albicans [15]) [%]	inhibition of growth at 1 µg/mL (Candida albicans [16]) [%]	inhibition of growth at 4 µg/mL (Candida albicans [17]) [%]	inhibition of growth at 4 µg/mL (Candida albicans [18]) [%]	Activity (Candida albicans [19]) [%]	inhibition of growth at 1 µg/mL (Candida albicans [20]) [%]	other results
O=[N+]([O-])c1cc(S(=O)(=O)C(Cl)Cl)ccc1Cl	91.8	99.4	0.48	99.1	16 (≈ 52.5 µM)	0.71	99.4	99.1	2.05	98.9	96.7	99.3	99.4	98.5	95.4	99.3	98.7	99.2	0.47	99.2	inhibition of growth at 16 µg/mL (Candida albicans [21]): 99.7%; inhibition of growth at 0.25 µg/mL (Candida albicans [22]): 95.2%; inhibition of growth at 4 µg/mL (Candida albicans [23]): 99.1%; inhibition of growth at 2 µg/mL (Candida albicans [24]): 99.4%; inhibition of growth at 0.5 µg/mL (Candida albicans [25]): 99.1%; inhibition of growth at 0.25 µg/mL (Candida albicans [26]): 97.7%; inhibition of growth at 4 µg/mL (Candida albicans [27]): 99.5%; Activity (Candida albicans [28]): 1.06%; Activity (Candida albicans [29]): 0.68%; inhibition of growth at 8 µg/mL (Candida albicans [30]): 99.3%; MIC90 (Candida albicans [31]): 16 µg/mL (≈ 52.5 µM); inhibition of growth at 8 µg/mL (Candida albicans [32]): 99.4%
NNc1ccc(S(=O)(=O)C(Cl)(Br)Br)cc1[N+](=O)[O-]	98.6	97.9	1.66	100	4 (≈ 9.45 µM)	0.9	99.7	81.8	2.66	99.8	98.8	100	100	99.3	98.8	99.8	99.1	100	2.94	97.4	inhibition of growth at 16 µg/mL (Candida albicans [21]): 100%; inhibition of growth at 0.25 µg/mL (Candida albicans [22]): 98.6%; inhibition of growth at 4 µg/mL (Candida albicans [23]): 100%; inhibition of growth at 2 µg/mL (Candida albicans [24]): 99.7%; inhibition of growth at 0.5 µg/mL (Candida albicans [25]): 97%; inhibition of growth at 0.25 µg/mL (Candida albicans [26]): 20%; inhibition of growth at 4 µg/mL (Candida albicans [27]): 100%; Activity (Candida albicans [28]): 0.81%; Activity (Candida albicans [29]): 0.8%; inhibition of growth at 8 µg/mL (Candida albicans [30]): 99.4%; MIC90 (Candida albicans [31]): 4 µg/mL (≈ 9.45 µM); inhibition of growth at 8 µg/mL (Candida albicans [32]): 100%
